Calls of active or inactive are those of the source. The calls are words filed in the database; no cut-off is given here.
What was measured:
[1] = system: MDA-MB-436; test: […] in human MDA-MB-436 cells xenografted in Crl:NU-Foxn1-nu/nu mouse […] administered at 5 mg/kg, ip in presence of adriamycin treated for 21 days by SA-beta-gal staining analysis; type: functional, organism-based; conditions: time 21.0 day
Summary of the method: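 SA-β-gal staining of xenograft tumors. Twice-weekly intraperitoneal GSK343 5 mg/kg, adriamycin 1 mg/kg, the combination, or DMSO, started at a tumor volume of about 50 mm3 and continued for 21 days.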

[2] = system: MCF7; test: Antiproliferative activity against human MCF7 cells assessed as increase in global H3K9me3 expression level by immunoblot analysis; type: toxicity, cell-based
Summary of the method: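 Cells exposed to GSK343 at 2 µM (standard level unless stated otherwise), lysed and immunoblotted; α-tubulin and total H3 as loading controls.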

[3] = system: MDA-MB-436; test: Effect on human MDA-MB-436 cells expressing shTET1 assessed as increase in p21 cascade by immunoblot analysis; type: functional, cell-based
[4] = system: MDA-MB-436; test: Antiproliferative activity in human MDA-MB-436 cells expressing shTET1 assessed as increase in SA-beta-gal positive cells by SA-beta-gal staining analysis (reference value: 8.2+/-2.4%); type: functional
[5] = system: MDA-MB-231; test: Effect on human MDA-MB-231 cells expressing shTET1 assessed as increase in p53 cascade by immunoblot analysis; type: functional, cell-based
[6] = system: MDA-MB-436; test: Antiproliferative activity in human MDA-MB-436 cells assessed as increase in C12FDG based fluorescent SA-beta-gal positive cells at 2 uM in presence of adriamycin by FACS analysis; type: functional, cell-based
Summary of the method: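 Cells given 0.005 µg/ml adriamycin with or without 2 µM GSK343, or DMSO; SA-β-gal activity detected with C12FDG fluorescent substrate by flow cytometry, reported as percent positive cells. Mean ± SD.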

[7] = system: MDA-MB-436; test: Effect on human MDA-MB-436 cells assessed as apoptotic phenotype by measuring increase in BAX expression level at 2 uM in presence of adriamycin by immunoblot analysis; type: functional, cell-based
Summary of the method: (§1)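 Immunoblot of cell lysates after 0.05 µg/ml adriamycin alone, with 2 µM GSK343, or DMSO. α-Tubulin and total H3 used as loading controls.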

[8] = system: MDA-MB-231; test: Effect on human MDA-MB-231 cells assessed as apoptotic phenotype by measuring increase in p53 expression level at 2 uM in presence of adriamycin by immunoblot analysis; type: functional, cell-based; summary of the method: as §1
[9] = system: MDA-MB-436; test: Effect on […] in human MDA-MB-436 cells assessed as repression in TET1 promoter EZH2 by ChiP-qPCR analysis; type: functional, cell-based
Summary of the method: (§2)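 Cells treated with GSK343 or DMSO; chromatin immunoprecipitated with anti-EZH2 or anti-H3K27me3 antibody and quantified by qPCR with primers for the TET1 promoter; input as internal control, IgG as negative control.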

[10] = system: MDA-MB-231; test: Effect on human MDA-MB-231 cells assessed as apoptotic phenotype by measuring increase in BIM expression level at 2 uM in presence of adriamycin by immunoblot analysis; type: functional, cell-based; summary of the method: as §1
[11] = system: MDA-MB-436; test: Induction of apoptosis in human MDA-MB-436 cells assessed as increase in accumulation of cells at G1 phase in presence of adriamycin by BrdU/PI-based cell cycle analysis; type: functional
Summary of the method: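 Cell cycle by BrdU/PI staining and flow cytometry, giving G1, S and G2 fractions. Cells received 0.005 µg/ml adriamycin with or without 2 µM GSK343, or DMSO. Mean ± SD.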

[12] = system: MDA-MB-231; test: Upregulation of […] signalling in human MDA-MB-231 cells at 2 uM for 2 days by immunoblot analysis; type: functional, cell-based; conditions: time 2.0 day
[13] = system: SK-BR-3; test: Antiproliferative activity in human SK-BR-3 cells assessed as increase in SA-beta-gal positive cells at 2 uM for 5 days by SA-beta-gal staining analysis; type: toxicity, cell-based; conditions: sk-br-3, 120 h, time 5 day
Summary of the method: (§3)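 GSK343 2 µM or DMSO for 5 days, then chromogenic SA-β-gal staining and counting of positive cells. Triplicate; mean ± SD.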

[14] = system: MDA-MB-231; test: Effect on […] in human MDA-MB-231 cells assessed as repression in TET1 promoter H3K27me3 by ChiP-qPCR analysis; type: functional, cell-based; summary of the method: as §2
[15] = system: MCF7; test: Cytotoxicity against human MCF7 cells assessed as increase in cell death at 10 uM for 2 days by Guava viacount assay; type: toxicity, cell-based; conditions: mcf7, 48 h, time 2 day
Summary of the method: (§4)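 Cells plated at 2 × 10^4 (24-well) or 1 × 10^5 (12-well), exposed to a range of GSK343 concentrations for 2 days against DMSO solvent control; cell number and viability read by Guava ViaCount flow cytometry, relative to DMSO. Triplicate; mean ± SD.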

[16] = system: MDA-MB-436; test: Effect on human MDA-MB-436 cells assessed as increase in TET1 protein level by qRT-PCR analysis
[17] = system: MDA-MB-436; test: Upregulation of CDKN1A gene in human MDA-MB-436 cells at 2 uM by qRT-PCR analysis; type: functional, cell-based
Summary of the method: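 Relative transcript levels measured by qRT-PCR in cells treated with 2 µM inhibitor, normalised to DMSO-treated control cells. Triplicate experiments unless stated otherwise; mean ± SD reported; unpaired two-tailed Student's t-test at p < 0.05.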

[18] = system: MDA-MB-231; test: Antiproliferative activity against human MDA-MB-231 cells assessed as increase in cell death at 10 uM for 2 days by Guava viacount assay; type: functional, cell-based; conditions: time 2.0 day; summary of the method: as §4
[19] = system: MDA-MB-231; test: Antiproliferative activity in human MDA-MB-231 cells expressing shTET1 assessed as increase in SA-beta-gal positive cells by SA-beta-gal staining analysis (reference value: 9+/-1.5%); type: functional
[20] = system: MDA-MB-436; test: Effect on human MDA-MB-436 cells assessed as apoptotic phenotype by measuring increase in PUMA expression level at 2 uM in presence of adriamycin by immunoblot analysis; type: functional, cell-based; summary of the method: as §1
[21] = system: MDA-MB-231; test: Cytotoxicity against human MDA-MB-231 cells assessed as killing of cells at 2 uM in presence of adriamycin; type: functional, cell-based
Summary of the method: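 Viability after a range of adriamycin concentrations given alone or together with 2 µM GSK343, measured by Guava ViaCount; mean ± SD.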

[22] = system: MCF7; test: Effect on human MCF7 cells assessed as increase in global 5hmc level by dot analysis; type: functional, cell-based
Summary of the method: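 Global 5hmC measured by dot blot on genomic DNA from cells given GSK343 or carrying EZH2 knock-down, with DMSO or scrambled shRNA as controls. DNA denatured in 0.1 M NaOH at 99 °C for 5 min, then neutralized with ammonium sulfate pH 7.0. 5 µg spotted, UV-crosslinked, probed with anti-5hmC for 1 h at room temperature, ECL detection, dot intensity quantified. Mean ± SD.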

[23] = system: MDA-MB-436; test: Effect on human MDA-MB-436 cells expressing shTET1 assessed as increase in p53 cascade by immunoblot analysis; type: functional, cell-based
[24] = system: MDA-MB-231; test: Downregulation of EZH2 protein expression in human MDA-MB-231 cells at 2 uM for 2 days by immunoblot analysis; type: functional, cell-based; conditions: time 2.0 day
[25] = system: MDA-MB-436; test: In vivo activation of TET1 in Crl:NU-Foxn1-nu/nu mouse xenografted with human MDA-MB-436 cells at 5 mg/kg, ip in presence of adriamycin treated for 21 days; type: functional, organism-based; conditions: time 21.0 day
[26] = system: MDA-MB-436; test: Antiproliferative activity in human MDA-MB-436 cells assessed as increase in SA-beta-gal positive cells at 2 uM for 5 days by SA-beta-gal staining analysis; type: functional, cell-based; conditions: time 5.0 day; summary of the method: as §3

CCCc1cc(C)[nH]c(=O)c1CNC(=O)c1cc(-c2ccnc(N3CCN(C)CC3)c2)cc2c1cnn2C(C)C
Activity [1]: Active
Activity [2]: Non-Toxic
Activity [3]: inactive
Activity [4]: 20.3%
Activity [5]: inactive
Activity [6]: Active
Activity [7]: Active
Activity [8]: Active
Activity [9]: Active
Activity [10]: Active
Activity [11]: Active
Activity [12]: Active
Activity [13]: Non-Toxic
Activity [14]: Active
Activity [15]: Non-Toxic
Activity [16]: Active
Activity [17]: Active
Activity [18]: Active
Activity [19]: 12.3%
Activity [20]: Active
Activity [21]: Active
Activity [22]: inactive
Activity [23]: inactive
Activity [24]: Active
Activity [25]: Active
Activity [26]: Active

Source: ChEMBL document CHEMBL5715960, “Epigenetic Co-Deregulation of EZH2/TET1 is a Senescence-Countering, Actionable Vulnerability in Triple-Negative Breast Cancer” (Theranostics, 2019)
